Laboratory results reported in ChEMBL document CHEMBL1145192, “Discovery of a novel class of reversible non-peptide caspase inhibitors via a structure-based approach” (J Med Chem, 2005).

Columns and labels:
[1] = target: T1, Caspase-3 (Homo sapiens, UniProt P42574); test: Inhibitory concentration against caspase-3 expressed in Escherichia coli. BL21(DE3) by fluorometric assay
T1 sequence (P42574 whole entry): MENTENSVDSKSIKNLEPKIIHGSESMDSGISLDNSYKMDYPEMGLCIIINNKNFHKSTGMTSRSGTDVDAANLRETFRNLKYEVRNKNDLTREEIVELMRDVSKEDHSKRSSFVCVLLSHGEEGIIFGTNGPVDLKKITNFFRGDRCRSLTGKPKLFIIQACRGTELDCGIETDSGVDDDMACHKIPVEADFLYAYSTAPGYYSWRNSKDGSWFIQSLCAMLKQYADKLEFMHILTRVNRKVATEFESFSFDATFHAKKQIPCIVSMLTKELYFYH

[2] = target: T2, Caspase-7 (Homo sapiens, UniProt P55210); test: Inhibitory concentration against caspase-7 expressed in Escherichia coli. BL21(DE3) by fluorometric assay
T2 sequence (P55210 whole entry): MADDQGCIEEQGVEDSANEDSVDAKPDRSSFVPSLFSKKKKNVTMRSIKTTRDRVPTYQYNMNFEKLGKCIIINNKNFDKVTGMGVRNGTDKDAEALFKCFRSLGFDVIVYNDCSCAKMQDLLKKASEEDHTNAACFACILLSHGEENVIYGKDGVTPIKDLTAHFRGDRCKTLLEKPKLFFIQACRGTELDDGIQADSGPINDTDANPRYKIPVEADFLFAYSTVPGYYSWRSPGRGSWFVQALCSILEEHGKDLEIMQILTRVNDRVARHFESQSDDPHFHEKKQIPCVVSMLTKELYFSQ

[3] = target: T3, Caspase-8 (Homo sapiens, UniProt Q14790); test: Inhibitory concentration against caspase-8 expressed in Escherichia coli. BL21(DE3) by fluorometric assay
T3 sequence (Q14790 217-374 limits assumed): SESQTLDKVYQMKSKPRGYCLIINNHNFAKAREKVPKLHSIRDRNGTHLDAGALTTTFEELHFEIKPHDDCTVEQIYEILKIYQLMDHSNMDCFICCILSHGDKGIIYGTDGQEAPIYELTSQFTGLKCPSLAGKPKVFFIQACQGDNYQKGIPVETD
T3 sequence (Q14790 385-479 limits assumed): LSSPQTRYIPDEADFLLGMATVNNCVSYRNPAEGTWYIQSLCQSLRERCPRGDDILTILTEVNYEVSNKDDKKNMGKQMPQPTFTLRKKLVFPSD

[4] = target: T3, Caspase-8; test: Binding affinity against caspase-8 expressed in Escherichia coli. BL21(DE3) by fluorometric assay
Summary of the method: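 E. coli-expressed active caspase-8, titrated with Z-VAD-FMK, 25-50 nM, with 40 µM Ac-IETD-AFC in 10 mM phosphate buffer (pH 7.5), 10 mM NaCl. Fluorescence at ex 405 / em 505 nm, followed kinetically over 30 min at room temperature. Ki from Lineweaver-Burk double-reciprocal analysis over varied substrate concentrations, assuming competitive inhibition.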

SMILES	IC50 [1]	IC50 [2]	IC50 [3]	Ki [4]
CCOC(=O)c1ccc(N/C=C(\C#N)c2nc(-c3cc4cc([N+](=O)[O-])ccc4oc3=O)cs2)cc1	> 100 µM	–	–	–
COc1ccc(N/C=C(\C#N)c2nc(-c3cc4cc([N+](=O)[O-])ccc4oc3=O)cs2)cc1	> 1000 µM	–	–	–
O=C(c1csc(C2COc3ccccc3O2)n1)N1CCOCC1 (configuration not stated)	150 µM	> 200 µM	> 200 µM	–
O=C(Oc1ccc(Cl)cc1)c1csc(C2COc3ccccc3O2)n1 (configuration not stated)	–	> 200 µM	> 200 µM	–
CCOC(=O)c1sc(C2COc3ccccc3O2)nc1C (configuration not stated)	–	> 200 µM	> 200 µM	–
O=C(NCc1ccco1)c1csc(C2COc3ccccc3O2)n1 (configuration not stated)	133 µM	> 200 µM	60 µM	–
CN(C)C(=O)c1csc(C2COc3ccccc3O2)n1 (configuration not stated)	129 µM	> 200 µM	> 200 µM	–
FC(F)(F)c1cccc(-c2csc(C3COc4ccccc4O3)n2)c1 (configuration not stated)	–	–	–	2.7 µM
O=C(O)c1csc(C2COc3ccccc3O2)n1 (configuration not stated)	> 200 µM	170 µM	75 µM	–
O=C(Sc1cccs1)c1csc(C2COc3ccccc3O2)n1 (configuration not stated)	–	> 200 µM	62 µM	–
O=C(Oc1ccccc1)c1csc(C2COc3ccccc3O2)n1 (configuration not stated)	–	> 200 µM	60 µM	–
Cc1nc(C2COc3ccccc3O2)sc1C(=O)O (configuration not stated)	128 µM	> 200 µM	> 200 µM	–
CCOC(=O)c1csc(C2COc3ccccc3O2)n1 (configuration not stated)	–	–	–	30 µM
